From ChEMBL document CHEMBL1134085, “Discovery of potent and selective phenylalanine derived CCR3 antagonists. Part 1” (Bioorg Med Chem Lett, 2001)
pIC50: −log10 of the molar value. Where “and” joins values, the source holds several entries; their conditions need not be identical. Equal entries are not always repeated. Where a SMILES comes first, the peptide text is derived from it. The star is where a group is joined. Cbz = O=C(OCc1ccccc1)*

Molecular target: T1, C-C chemokine receptor type 3 (Homo sapiens, UniProt P51677)
T1 sequence (P51677 whole entry): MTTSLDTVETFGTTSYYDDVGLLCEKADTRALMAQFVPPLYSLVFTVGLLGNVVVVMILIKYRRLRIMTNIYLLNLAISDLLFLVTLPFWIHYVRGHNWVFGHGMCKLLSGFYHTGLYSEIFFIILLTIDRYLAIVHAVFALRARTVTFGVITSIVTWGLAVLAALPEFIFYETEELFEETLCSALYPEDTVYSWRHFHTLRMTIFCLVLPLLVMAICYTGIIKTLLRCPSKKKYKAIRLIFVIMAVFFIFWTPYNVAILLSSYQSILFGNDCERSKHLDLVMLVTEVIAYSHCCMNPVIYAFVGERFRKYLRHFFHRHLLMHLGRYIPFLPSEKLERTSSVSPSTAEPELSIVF
Assay: Inhibitory activity against human eosinophil C-C chemokine receptor type 3 using [125I]- human eotaxin as the radioligand
Procedure, shortened: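 Competition binding on CCR3 from purified human eosinophils as receptor source, with [125I]human eotaxin as radioligand; IC50 taken as displacement of radioligand binding.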

pIC50	SMILES
5.40	O=C(N[C@@H](Cc1ccc([N+](=O)[O-])cc1)C(=O)NCc1ccccc1)c1cccc2ccccc12
7.31	CCOC(=O)[C@H](Cc1ccc([N+](=O)[O-])cc1)NC(=O)c1ccccc1
8.52	CCOC(=O)[C@H](Cc1ccc([N+](=O)[O-])cc1)NC(=O)c1ccc(C)cc1C
7.10	CCOC(=O)[C@H](Cc1ccc(O)cc1)NC(=O)c1cccc2ccccc12
6.27	CCOC(=O)[C@H](Cc1cc(I)c(O)c(I)c1)NC(=O)c1ccccc1
< 4.48	CCOC(=O)[C@H](Cc1ccc(O)cc1)NC(=O)Nc1ccccc1
8.10	CCOC(=O)[C@H](Cc1ccc([N+](=O)[O-])cc1)NC(=O)c1cccc2ccccc12
5.77	CCOC(=O)[C@H](Cc1ccc(O)cc1)NC(=O)c1ccccn1
< 4.70	CCOC(=O)[C@@H](NC(=O)c1ccccc1)c1ccccc1
5.23	CCOC(=O)[C@H](CCc1ccccc1)NC(=O)c1ccccc1
7.74	O=C(N[C@@H](Cc1ccc([N+](=O)[O-])cc1)C(=O)OCc1ccccc1)c1cccc2ccccc12
< 4.48	CN(C)C(=O)[C@H](Cc1ccc([N+](=O)[O-])cc1)NC(=O)c1cccc2ccccc12
5.05	CCOC(=O)[C@H](C)NC(=O)c1ccccc1
< 4.48	CCCC(=O)[C@H](Cc1ccc([N+](=O)[O-])cc1)NC(=O)c1cccc2ccccc12
8.30	COC(=O)[C@H](Cc1ccc([N+](=O)[O-])cc1)NC(=O)c1cccc2ccccc12
6.42	CCOC(=O)[C@H](Cc1ccc(O)cc1)NC(=O)c1ccccc1
5.59	CCOC(=O)[C@H](Cc1ccc(O)cc1)NC(=O)Cc1ccccc1
7.68	CC(C)OC(=O)[C@H](Cc1ccc([N+](=O)[O-])cc1)NC(=O)c1cccc2ccccc12
< 4.30	CCOC(=O)[C@@H](Cc1ccc(O)cc1)NC(=O)c1ccccc1
6.72	CCOC(=O)[C@H](Cc1ccccc1)NC(=O)c1ccccc1
6.49	CCOC(=O)[C@H](Cc1c[nH]c2ccccc12)NC(=O)c1ccccc1
4.80	CCOC(=O)[C@H](Cc1ccc(O)cc1)NS(=O)(=O)c1ccc(C)cc1
7.24	CC(C)(C)OC(=O)[C@H](Cc1ccc([N+](=O)[O-])cc1)NC(=O)c1cccc2ccccc12
< 4.60	CCOC(=O)[C@H](Cc1ccc(O)cc1)NC(=O)[C@H](CC(N)=O)NC(=O)OCc1ccccc1 (Cbz-Asn-Tyr-OEt)
< 4.60	CCOC(=O)[C@H](Cc1ccc(O)cc1)NC(=O)[C@H](CCC(N)=O)NC(=O)OCc1ccccc1 (Cbz-Gln-Tyr-OEt)
5.20	CCOC(=O)[C@H](Cc1ccc(O)cc1)NC(=O)[C@H](Cc1ccccc1)NC(=O)OCc1ccccc1 (Cbz-Phe-Tyr-OEt)
< 4.60	CCOC(=O)[C@H](Cc1ccc(O)cc1)NC(=O)[C@H](CO)NC(=O)OCc1ccccc1 (Cbz-Ser-Tyr-OEt)

Molecular target: T1, C-C chemokine receptor type 3
Assay: […] activity against C-C chemokine receptor type 3 by displacing [125I]-MCP-4 radioligand, using CCR3 binding assay

pIC50	SMILES
8.15	COC(=O)[C@H](Cc1ccc([N+](=O)[O-])cc1)NC(=O)c1cccc2ccccc12

Molecular target: T1, C-C chemokine receptor type 3
Assay: […] against C-C chemokine receptor type 3 by displacing Eotaxin radioligand, using [Ca2+] mobilization assay
Format: functional
Procedure, shortened: (§1)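 Functional antagonism was tested in RBL-2H3 cells expressing CCR3. Cells were challenged with eotaxin or eotaxin-2, and the resulting rise in intracellular Ca2+ was measured. Inhibition of this calcium mobilization is reported as an IC50 in nM.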

pIC50	SMILES
7.42	COC(=O)[C@H](Cc1ccc([N+](=O)[O-])cc1)NC(=O)c1cccc2ccccc12

Molecular target: T1, C-C chemokine receptor type 3
Assay: […] activity against C-C chemokine receptor type 3 by displacing Eotaxin-2 radioligand, using [Ca2+] mobilization assay
Format: functional
Procedure, shortened: as §1

pIC50	SMILES
7.46 and 7.70	COC(=O)[C@H](Cc1ccc([N+](=O)[O-])cc1)NC(=O)c1cccc2ccccc12
